# Assay outcomes (PubChem BioAssay)
# NR2E3 ag-1: activates human photoreceptor nuclear receptor NR2E3 | GST-NR2E3/biotin-RetCOR TR-FRET, 1536-well | 320,000 compounds, 0.12% hits | Q9Y5X4 | inhibition of corepressor binding, % at 4.78 µM;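 active = percent inhibition above the cutoff of mean plus 3 SD of all tested compounds, set per screening campaign, cut at about 20% in these data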;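 also: 0% = DMSO wells and 100% = biotin wells as full block of FRET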
#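 Material: NR2E3–RetCOR corepressor complex | Quantity: 1.35 nM GST-tagged NR2E3 final | Schedule: 5 h at 4 °C | Replication: Singlicate compound wells | Reagent: RetCOR corepressor, biotinylated, 7 nM | Controls: Biotin wells as high control, 0.6% DMSO wells as low control | Signal: TR-FRET, Eu(K)-anti-GST donor, streptavidin-D2 acceptor, ex 340, em 617/671 nm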
# Jurkat NFkB inh: lowers PMA/ionomycin-induced NF-kB signal in Jurkat cells | PMA/ionomycin-induced NF-kB luciferase reporter, luminescence | inhibition, % at 4 µM | 330,000 compounds, 0.53% hits | AID 435003; in the data active = inhibition above about 50%
# JMJD2C inh: human JMJD2C demethylase inhibition | Q9H3R0 | GST-JMJD2C(1-420) H3K9me3 demethylation, DELFIA europium | AID 2099 | 330,000 compounds, 0.069% hits | inhibition, % at 2.35 µM;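 active = more than half of a compound's replicate wells show inhibition beyond 50%, single wells judged on their own value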;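 also: signal counts dimethyl H3K9 product captured on neutravidin plate; 0% = median of DMSO wells and 100% = 0.3 times that DMSO median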
# Target sequence (Q9H3R0 1-420 limits assumed): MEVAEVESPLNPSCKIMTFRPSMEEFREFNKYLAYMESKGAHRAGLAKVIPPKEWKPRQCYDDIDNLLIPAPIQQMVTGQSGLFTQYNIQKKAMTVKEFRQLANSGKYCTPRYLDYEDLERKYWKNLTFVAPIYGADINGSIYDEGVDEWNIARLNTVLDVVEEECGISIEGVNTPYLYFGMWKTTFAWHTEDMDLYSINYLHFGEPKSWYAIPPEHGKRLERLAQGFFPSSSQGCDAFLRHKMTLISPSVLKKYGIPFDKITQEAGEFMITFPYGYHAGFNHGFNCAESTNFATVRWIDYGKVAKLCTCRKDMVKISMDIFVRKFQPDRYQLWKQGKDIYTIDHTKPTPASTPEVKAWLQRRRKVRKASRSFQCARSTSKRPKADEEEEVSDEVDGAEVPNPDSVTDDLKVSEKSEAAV
# NR2E3 ag-2: human photoreceptor-specific nuclear receptor agonism. 360,000 compounds, 0.35% hits. AID 602229. inhibition of corepressor binding, % at 3.98 µM. CHO-S Gal4-NCOR/VP16-NR2E3 two-hybrid, luciferase. Q9Y5X4;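 active = inhibition above the mean of all tested compounds plus 3 SD, cut at about 70% in these data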;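 also: 0% = DMSO with NR2E3 transfected cells and 100% = cells lacking NR2E3 construct; higher means lower luciferase signal from less NR2E3 corepressor binding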
# GalR3 antagonist: blocks the human galanin receptor 3. O60755. inhibition, % at 3 µM. HEK293 GalR3-CNG cAMP membrane potential fluorescence; galR3 body fused to GalR1 C-terminus. 360,000 compounds, 0.44% hits;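 active = inhibition above the screen-wide average plus 3 SD, cut at about 13% in these data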;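 also: forskolin and galanin both at EC90 stimulate the cells; cAMP rise reported by CNG channel membrane potential dye signal; 0% = forskolin plus galanin with DMSO and 100% = forskolin alone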
# Target sequence (O60755 1-299 limits assumed): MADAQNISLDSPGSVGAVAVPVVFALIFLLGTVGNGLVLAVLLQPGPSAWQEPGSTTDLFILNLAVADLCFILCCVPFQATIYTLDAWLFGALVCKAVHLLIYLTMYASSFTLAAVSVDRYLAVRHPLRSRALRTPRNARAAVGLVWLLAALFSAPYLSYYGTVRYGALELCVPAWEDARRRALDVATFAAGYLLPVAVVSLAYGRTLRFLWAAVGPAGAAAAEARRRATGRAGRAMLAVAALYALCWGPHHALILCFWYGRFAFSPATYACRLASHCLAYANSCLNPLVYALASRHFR
# 697 NFkB inh: lowers PMA/ionomycin-induced NF-kB signal in 697 B cells; 330,000 compounds, 0.33% hits; inhibition, % at 4 µM; AID 435022; 697 B-cell NF-kB luciferase reporter, 16 h; in the data active = inhibition above about 35%
# Jurkat NFkB conf: inhibitors of the PMA/ionomycin-induced NF-kB reporter in Jurkat cells, retest | shares compounds with Jurkat NFkB inh | 2,700 compounds, 27% hits | Jurkat NF-kB luciferase, 16 h | inhibition, % at 4 µM;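 active = inhibition reaching about 45% at 4 µM in either replicate, limit read from the data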;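 also: plate controls were PMA/ionomycin stimulated DMSO wells for no effect and unstimulated DMSO wells for full effect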
# * hit, by the source's call; · = no result shown. A selection: hits, their analogues and other compounds. The true share with any hit is near 1.5%.
SMILES,NR2E3 ag-1,Jurkat NFkB inh,JMJD2C inh,NR2E3 ag-2,GalR3 antagonist,697 NFkB inh,Jurkat NFkB conf
Cc1c(C(=O)OCCOC(C)C)[nH]c2c1C(=O)CC(C)(C)C2,2.1,-3.2,-0.4,-30.3,-1.8,-12.7,·
O=C(OCC(=O)N1CCC(c2ccccc2)=N1)c1ccc(Cl)s1,·,-172.5,-5.3,-7.8,-5.2,6.0,7.0
Cc1cccc(-n2ncc3c(N4CC(C)CC(C)C4)ncnc32)c1 (stereo not drawn),4.4,-166.4,-1.1,-119.4,1.7,-198.7,-106.7
O=S1(=O)C=C(Sc2nc3cc(Cl)ccc3o2)c2ccccc21,-4.1,96.6*,-20.5,23.9,·,-185.1,90.4*
CCCCNC(=O)C1C(c2ccc(OC)cc2)=Nc2ccccc2N1C(=O)c1cccnc1 (stereo not drawn),·,·,·,·,-6.5,·,·
CC(C)(C)OC(=O)N1CCc2onc(-c3ccc(N)cc3)c2C1=O,·,·,·,-5.4,-1.9,·,·
CCOc1ccc(C2CC(=O)c3c([nH]c(C(=O)OC)c3C)C2)cc1OC (stereo not drawn),4.4,-5.7,1.4,-27.1,-1.5,16.1,·
CCOc1ccc(OCC)c(NC(=O)CN2CCN(c3cccc(C)c3)C(C)C2)c1 (stereo not drawn),1.6,58.0*,4.1,9.3,-0.3,-20.1,19.4
COCCNc1cc(C)nc2cc(-c3ccc(C)cc3)nn12,-8.1,-7.0,7.9,-29.1,-6.9,-8.9,·
COc1ccc(C(=O)Nc2cccc(C(=O)N/N=C/c3ccc(OC)cc3OC)c2)cc1,3.1,56.6*,-16.3,-45.3,-2.6,-14.3,1.9
c1ccc2c(c1)oc1c(Nc3ccc4c(c3)OCCO4)ncnc12,0.4,-166.2,-1.6,-130.2,-5.7,-196.2,-133.2
Cc1ccc(N2CC(C(=O)Nc3cc(S(=O)(=O)N4CCCCC4)ccc3C)CC2=O)cc1 (stereo not drawn),·,·,·,-10.1,-3.3,·,·
CSCCOC(=O)c1[nH]c2c(c1C)C(=O)CC(c1ccco1)C2 (stereo not drawn),0.4,58.5*,2.1,-51.7,-0.9,-3.4,2.0
CCC(CC)c1nnc(NC(=O)CN2C(=O)NC3(CCCC3)C2=O)s1,2.3,16.2,-0.7,1.1,-1.1,21.5,·
CC(=O)c1c(C)[nH]c(C(=O)CSc2ncnc3sc(-c4ccccc4)cc23)c1C,2.0,51.9*,-8.8,14.7,-5.3,-31.6,13.8
Cc1ccc(CNC(=O)Cc2ccc(-n3cccc3)cc2)cc1,1.8,52.7*,-6.4,-12.9,-3.6,-41.7,3.8
O=C(N/N=C/c1ccc(Sc2nc3ccccc3s2)c([N+](=O)[O-])c1)c1ccccn1,3.4,68.9*,1.6,-13.0,-5.4,6.3,21.2
C/C(=N\Nc1ccc2nncn2n1)c1ccccn1,-2.2,55.2*,1.9,-23.0,-2.2,-21.7,31.6
CC(C)Oc1ccc2c(=O)c(-c3ccccc3)coc2c1,-0.7,-185.3,-18.7,-165.6,·,-211.2,-82.7
Cc1cccc(-n2ncc3c(NC4CCCCC4)ncnc32)c1,2.7,-155.5,0.2,-139.5,-4.1,-234.9,-147.7
COc1ccc(NS(=O)(=O)c2cccc(C(=O)N3CCC3)c2)cc1,1.3,14.7,5.7,-11.6,-4.4,15.1,·
Cc1ccc(S(=O)(=O)N2CCN(C(C)CC(=O)O)CC2)cc1 (stereo not drawn),3.8,-28.0,-6.4,-12.1,-1.7,18.7,·
Cc1oc(-c2ccccc2)cc1C(=O)Nc1ccccc1,3.7,-7.5,-4.9,-82.2,-6.0,-7.8,·
COc1ccc(CC(=O)NCc2ccc(-n3cccc3)cc2)cc1OC,-1.9,55.0*,-0.5,-5.8,-9.2,-48.1,17.6
COc1ccc(-c2cc(=O)c3cccc(CC(=O)O)c3o2)cc1,·,·,·,·,-1.4,·,·
SMILES,NR2E3 ag-1,Jurkat NFkB inh,JMJD2C inh,NR2E3 ag-2,GalR3 antagonist,697 NFkB inh,Jurkat NFkB conf
CCc1cc2c(=O)n(Cc3ccco3)c(SCc3c(C)noc3C)nc2s1,-2.6,55.3*,-5.6,-100.1,-2.0,2.1,28.0
COc1cccc(CNC(=O)Cn2ncc3c(=O)oc4ccccc4c32)c1,-4.5,-2.5,4.0,-30.3,-6.1,5.4,·
O=C(CSCC(=O)Nc1ccccc1)N/N=C/c1c(O)ccc2ccccc12,0.4,63.0*,6.4,-15.7,-5.7,17.0,36.8
CC1CCCC(C)N1CC(O)COCc1ccccc1F (stereo not drawn),1.3,12.4,-2.3,-15.4,-11.3,3.9,·
CC12CCC(=O)C=C1C(F)CC1C2C(O)CC2(C)C1CCC2(O)C(=O)CO (stereo not drawn),·,·,·,12.8,-3.1,·,·
COc1cccc(-c2nc(-c3ccc(NC(=O)c4cccnc4)cc3)no2)c1,0.8,-26.2,-9.1,12.2,1.8,-72.2,·
O=C(N/N=C\c1cccc(F)c1)c1ccc(Cn2cc(Br)c([N+](=O)[O-])n2)o1,-1.4,9.8,-29.7,-9.8,-3.0,11.4,·
Cc1ccc(N(Cc2cc3ccccc3[nH]c2=O)S(=O)(=O)c2ccccc2)cc1,-0.1,84.9*,2.5,-12.5,-3.4,-17.2,15.6
CCOc1ccc(NC(=O)C2CCC(CNc3c(N4CCCCC4)c(=O)c3=O)CC2)cc1 (stereo not drawn),3.1,-0.2,1.9,-13.3,-1.0,1.6,·
Cc1c(C(=O)OCc2ccccc2)[nH]c2c1C(=O)CC(c1ccco1)C2 (stereo not drawn),2.6,62.6*,18.5,11.3,·,-7.7,39.2
COc1ccc(OC)c(NC(=O)c2cc3c(Cl)nc4ccccc4c3s2)c1,-1.0,-1.1,-1.7,1.3,-9.8,30.7,·
COc1ccc(-c2coc3cc4oc(=O)c5ccccc5c4cc23)cc1F,-1.9,73.3*,-4.9,-45.4,8.7,-59.7,2.9
CCOC(=O)c1ccc(NC(=O)c2nc[nH]c2C(=O)N(C)CCO)cc1,·,·,·,-2.3,-1.2,·,·
O=C(OCCCN=C1NS(=O)(=O)c2ccccc21)C1CC(=O)N(c2ccc(Cl)cc2)C1 (stereo not drawn),1.8,11.3,8.3,-5.7,4.5,3.6,·
O=C(CN1C(=O)NC2(CCCC2)C1=O)Nc1nc2c(F)cc(F)cc2s1,1.5,3.7,-11.9,3.7,-4.5,-2.2,·
CCOC(=O)C1=CCN(S(=O)(=O)c2cccc(Cl)c2)C1c1ccc(F)cc1 (stereo not drawn),·,·,·,1.0,-8.4,·,·
CCC(C)NC(=O)C1CCC(CNS(=O)(=O)c2ccccc2)CC1 (stereo not drawn),0.9,-5.2,6.0,-5.7,0.4,13.9,·
Cc1cc(C)c2ccc(N)nc2c1O,1.8,52.1*,1.7,28.7,-3.5,-1.5,14.2
COCCOC(=O)c1[nH]c2c(c1C)C(=O)CC(c1ccco1)C2 (stereo not drawn),0.2,59.6*,21.4,-43.2,3.8,-14.6,9.8
